These results are taken from ChEMBL document CHEMBL1275300, “Synthesis and antituberculosis activity of some new pyridazine derivatives. Part II” (Eur J Med Chem, 2010).

≈ marks a conversion by molar mass, not a printed value.

The assay relates to Mycobacterium tuberculosis. The assay can be described thus: Antimicrobial activity against Mycobacterium tuberculosis H37Rv ATCC 27294 by microplate alamar blue assay. It counts as functional, organism-based. An outline of the steps: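 M. tuberculosis H37Rv (ATCC 27294) grown in BACTEC 12B medium and tested by microplate Alamar Blue assay. Compounds were dissolved in DMSO, diluted with distilled water, and tested as ten 2-fold dilutions. Read-out was fluorescence. IC90 is the concentration giving 90% fluorescence reduction versus controls; IC50 is defined the same way at 50%.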
For orientation: Alamar Blue is a resazurin reagent that responds to reducing activity.

Molecule `C=CCn1nc(-c2ccc(Br)cc2)ccc1=O` gave an IC50 of 37.8 µg/mL (≈ 130 µM) and an IC90 of 46.8 µg/mL (≈ 161 µM).
For `COC(=O)Cn1nc(-c2ccc(Br)cc2)ccc1=O`, in that order: 73.2 µg/mL (≈ 227 µM) and above 100 µg/mL.
Taken in the same sequence, the figures for `NC(=O)Cn1nc(-c2ccc(Cl)cc2)ccc1=O` were above 100 µg/mL and above 100 µg/mL.
Molecule `COC(=O)Cn1nc(-c2ccc(C)cc2)ccc1=O` registered a concentration for half-maximal inhibition (IC50) above 100 µg/mL and an IC90 above 100 µg/mL.
In turn, `C#CCn1nc(-c2ccc(Br)cc2)ccc1=O` showed a half-maximal inhibitory concentration (IC50) of 97.8 µg/mL (≈ 338 µM) and an IC90 above 100 µg/mL.
Take `CCOC(=O)C(C)n1nc(-c2ccc(C)cc2)ccc1=O` (stereo unspecified): half-maximal inhibition (IC50) was put at 64.9 µg/mL (≈ 227 µM) and the IC90 is 84 µg/mL (≈ 293 µM).
For `CCOC(=O)Cn1nc(-c2ccc(Cl)cc2)ccc1=O`, in that order: above 100 µg/mL and above 100 µg/mL.
For `C=CCn1nc(-c2ccc(Cl)cc2)ccc1=O`, in that order: 36.6 µg/mL (≈ 148 µM) and 61.6 µg/mL (≈ 250 µM).
On to `NC(=O)Cn1nc(-c2ccc(Br)cc2)ccc1=O`, for which the 50% inhibitory concentration (IC50) was above 100 µg/mL and the IC90 is above 100 µg/mL.
In turn, `C#CCn1nc(-c2ccc(Cl)cc2)ccc1=O` gave an IC50 of 34.7 µg/mL (≈ 142 µM) and a 90% effect concentration (IC90) above 100 µg/mL.
Taken in the same sequence, the figures for `Cc1ccc(-c2ccc(=O)n(CC(N)=O)n2)cc1` were above 100 µg/mL and above 100 µg/mL.
For `C=CCn1nc(-c2ccc(C)cc2)ccc1=O`, in that order: 60.7 µg/mL (≈ 268 µM) and 76.5 µg/mL (≈ 338 µM).
As for `CCOC(=O)Cn1nc(-c2ccc(Br)cc2)ccc1=O`, the IC50 is above 100 µg/mL and the 90% effect concentration (IC90) is above 100 µg/mL.
In turn, `CCOC(=O)C(C)n1nc(-c2ccc(Br)cc2)ccc1=O` (stereo unspecified) showed an IC50 of 26.8 µg/mL (≈ 76.5 µM) and an IC90 of 47.5 µg/mL (≈ 135 µM).
For `CCOC(=O)Cn1nc(-c2ccc(C)cc2)ccc1=O`, in that order: above 100 µg/mL and above 100 µg/mL.
For the molecule `C#CCn1nc(-c2ccc(C)cc2)ccc1=O`, the IC50 worked out at 63.7 µg/mL (≈ 284 µM) and the 90% effect level (IC90) was put at 89.2 µg/mL (≈ 398 µM).
For `COC(=O)Cn1nc(-c2ccc(Cl)cc2)ccc1=O`, the IC50 was found to be 94.2 µg/mL (≈ 338 µM) and the 90% effect concentration (IC90) is above 100 µg/mL.
Taken in the same sequence, the figures for `CCOC(=O)C(C)n1nc(-c2ccc(Cl)cc2)ccc1=O` (stereo unspecified) were 28.6 µg/mL (≈ 93.2 µM) and 46 µg/mL (≈ 150 µM).

By IC50 is commonly meant the concentration needed to halve the response being measured. A lower IC50 goes with inhibition by little substance. In general, IC90 refers to the concentration at which the effect reaches the 90% level.
